Consider one compound from ChEMBL document CHEMBL1909618, “Non-steroidal dissociated glucocorticoid agonists: indoles as A-ring mimetics and function-regulating pharmacophores” (Bioorg Med Chem Lett, 2011).

In data set [1] the test system is Mus musculus. The data set can be described thus: Toxicity in B10.R3 mouse collagen-induced arthritis model assessed as change in serum insulin level at 30 mg/kg, po qd for 5 weeks by ELISA relative to control. The arrangement: dose 30 mg/kg, route oral. The conditions noted are these: in vivo, 840 h. It is filed as organism-based. For orientation: ELISA stands for enzyme-linked immunosorbent assay.

Data set [2] deals with Mus musculus. The data set can be described thus: Toxicity in B10.R3 mouse collagen-induced arthritis model assessed as change in serum free fatty acids level at 30 mg/kg, po qd for 5 weeks relative to control. In kind it is organism-based. The arrangement: dose 30 mg/kg, route oral. Particulars: in vivo, 840 h. In short, it runs like this: (§1)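 Arthritic B10.RIII CIA mice were dosed orally once daily for 5 weeks. At day 35 they were anesthetized with ketamine (50 mg/kg) and xylazine (15 mg/kg). Body fat was assessed by whole-body density scan. Serum triglycerides were measured by enzymatic kit (Wako L-Type TG-H) and free fatty acids by NEFA-C. Results are expressed as % change versus vehicle and compared by t-test.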

The test system of data set [3] is Mus musculus. The data set can be described thus: Toxicity in B10.R3 mouse collagen-induced arthritis model assessed as change in serum triglyceride level at 3 mg/kg, po qd for 5 weeks relative to control. It is filed as organism-based. The conditions noted are these: in vivo, 840 h. The arrangement: dose 3 mg/kg, route oral. An outline of the steps: as §1
In data set [4] the test system is Mus musculus. Nature of the data set: Toxicity in B10.R3 mouse collagen-induced arthritis model assessed as change in body weight at 30 mg/kg, po qd for 5 weeks relative to control. Details: dose 30 mg/kg, route oral. The conditions noted are these: in vivo, 840 h. In kind it is organism-based.
The subject of data set [5] is Mus musculus. Nature of the data set: Toxicity in B10.R3 mouse collagen-induced arthritis model assessed as change in serum triglyceride level at 30 mg/kg, po qd for 5 weeks relative to control. The arrangement: dose 30 mg/kg, route oral. In kind it is organism-based. The conditions noted are these: in vivo, 840 h. An outline of the steps:
as §1

Data set [6] concerns Mus musculus. The data set can be described thus: Toxicity in B10.R3 mouse collagen-induced arthritis model assessed as change in body fat level at 30 mg/kg, po qd for 5 weeks relative to control. In kind it is organism-based. Particulars: in vivo, 840 h. The arrangement: dose 30 mg/kg, route oral. In short, it runs like this:
as §1

Data set [7] has as its system Mus musculus. The data set can be described thus: Toxicity in B10.R3 mouse collagen-induced arthritis model assessed as change in serum insulin level at 3 mg/kg, po qd for 5 weeks by ELISA relative to control. In kind it is organism-based. The arrangement: dose 3 mg/kg, route oral. The conditions noted are these: in vivo, 840 h.
Data set [8] has as its system Mus musculus. The data set can be described thus: Toxicity in B10.R3 mouse collagen-induced arthritis model assessed as change in body weight at 3 mg/kg, po qd for 5 weeks relative to control. In kind it is organism-based. Details: dose 3 mg/kg, route oral. The conditions noted are these: in vivo, 840 h.
Data set [9] is filed under the species Mus musculus. The data set can be described thus: animal or person. Particulars: B10.R3, po, 840 h, read-out: INH.
For data set [10], the system named is Mus musculus. The data set can be described thus: Antiarthritic activity in B10.R3 mouse collagen-induced arthritis model assessed as AUC of disease progression inhibition at 10 mg/kg, po qd for 5 weeks. In kind it is functional. Particulars: B10.R3, 840 h. In short, it runs like this:
(§2)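 B10.RIII mice immunized with porcine type II collagen plus complete Freund's adjuvant were enrolled at the first signs of arthritis. They were dosed orally once daily for 5 weeks; vehicle was 30% Cremophor RH. All four paws were scored 1–4 (maximum 16 per animal). Disease-score AUCs from 10 mice per group were compared with vehicle by Mann–Whitney test.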

Data set [11] concerns Mus musculus. Nature of the data set: Toxicity in B10.R3 mouse collagen-induced arthritis model assessed as change in serum free fatty acids level at 3 mg/kg, po qd for 5 weeks relative to control. In kind it is organism-based. Details: dose 3 mg/kg, route oral. Particulars: in vivo, 840 h. An outline of the steps:
as §1

In data set [12] the test system is Mus musculus. The data set can be described thus: Antiinflammatory activity in mouse plasma assessed as inhibition of LPS-induced TNFalpha production at 10 mg/kg, po administered 1 hr before LPS challenge measured after 1 hr. It is filed as functional. In short, it runs like this:
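Mice received compound orally in Cremophor RH 1 h before LPS challenge. Plasma TNF-α was measured 1 h after challenge. n = 8 per group; doses were 3 and 10 mg/kg.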

For data set [13], the system named is Mus musculus. Nature of the data set: Antiarthritic activity in B10.R3 mouse collagen-induced arthritis model assessed as AUC of disease progression inhibition at 30 mg/kg, po qd for 5 weeks. It is filed as functional. The conditions noted are these: B10.R3, 840 h. In short, it runs like this: as §2
The test system of data set [14] is Mus musculus. Nature of the data set: Toxicity in B10.R3 mouse collagen-induced arthritis model assessed as change in body fat level at 3 mg/kg, po qd for 5 weeks relative to control. The conditions noted are these: in vivo, 840 h. It is filed as organism-based. The arrangement: dose 3 mg/kg, route oral. In short, it runs like this: as §1

The structures appear in SMILES notation.

As to `C[C@]12C=CC(=O)C=C1CC[C@@H]1[C@@H]2[C@@H](O)C[C@@]2(C)[C@H]1CC[C@]2(O)C(=O)CO` [PREDNISOLONE], the Activity in the data set on Mus musculus [1] was 190%; in the data set on Mus musculus [2], 25%; with Mus musculus [3] it was -11%; in the data set on Mus musculus [4], 9%; in the data set with Mus musculus [5] it was 55%; in the data set on Mus musculus [6], 70%. Further, the Activity in the data set with Mus musculus [7] was 37%; in the data set on Mus musculus [8], 1.1%; in the data set on Mus musculus [11], 8%; in the data set with Mus musculus [14], 36%. The inhibition in vivo at 3 mg/kg in the data set listed under Mus musculus [9] was determined as 42%. For the same compound, the inhibition in vivo at 10 mg/kg in the data set with Mus musculus [10] was 62%; with Mus musculus [12], 84%. Also, the inhibition in vivo at 30 mg/kg in the data set with Mus musculus [13] amounted to 80%.
